Pf gametocyte: late stage P. falciparum gametocyte viability inhibitors, primary screen, ATP luminescence, HTS; AID 743093, 2013; inhibition, % at 10.9 µM; 150,000 compounds, 0.065% hits; P. falciparum stage V gametocytes, 24 h;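 active means inhibition above the mean plus 3 SD of compounds within the control limits, set per campaign, cut at about 38% in these data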
APP 5'UTR act: activators of APP 5'UTR luciferase reporter, primary screen, SH-SY5Y cells. 190,000 compounds, 1% hits. activation, % at 2 µM. SH-SY5Y APP 5'UTR luciferase reporter, luminescence; zero percent = DMSO vehicle wells. AID 1276, 2008;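 active means activation above a set limit, based on mean plus 3 SD of controls, cut at about 140% in these data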
NF-kB neuron act: activators of NF-kB expression in neurons, primary screen, cell-based, HTS; human neuronal cells, NF-kB reporter expression; stronger effect = higher value; fold change at 12.5 µM; 190,000 compounds, 1.6% hits; AID 1239, 2008; in the data active means fold change above about 3.3
STAT3 act: IL-6 driven STAT3 reporter potentiators, primary screen, U3A cells, luciferase, luminescence, MLSCN library; IL-6 STAT3-luciferase reporter; 100% = signal with IL-6 EC80 alone; activation (% of control), % at 5.6 µM; 190,000 compounds, 0.91% hits; AID 871, 2007;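 active means activation above the screen-wide mean of compound activation plus 3 SD, cut at about 130% in these data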
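Material: human U3A cells carrying STAT3-luciferase construct. Measured by: reporter luminescence signal. Timing: compound 1 h, then IL-6 6 h at 37 °C.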
STAT1 inh: STAT1 signaling inhibitors, primary screen, cell-based, HTS, luciferase reporter. NIH 3T3 STAT1-luciferase reporter, IFN-gamma, luminescence. inhibition, % at 5.5 µM. 200,000 compounds, 0.35% hits;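 active means inhibition above a set limit, the mean inhibition across all tested compounds plus 3 SD, cut at about 34% in these data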
STAT1 activator: STAT1 signaling activators, primary screen, cell-based, HTS, luciferase reporter; 200,000 compounds, 2.6% hits; NIH 3T3 STAT1-luciferase reporter, IFN-gamma, luminescence; 100% = IFN-gamma alone, no compound; AID 932, 2007; activation (% of control), % at 5.5 µM;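 active means activation above the screen-wide mean activation plus 3 SD, cut at about 130% in these data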
Large screens that a line does not name were inactive. The list is not random: actives were taken first. Their share in the collection is about 3.9%.

O=C(Nc1ccc(N2CCOCC2)nc1)c1cccs1	none
O=C(N/N=C/c1ccccn1)c1cccs1	STAT1 activator 132
COc1ccc(NC(=O)Nc2ccon2)c(OC)c1	none
COc1ccc2c(c1OC)C(=O)N(c1cccc(C(F)(F)F)c1)C2	NF-kB neuron act 7.4, STAT1 activator 149
CCOC(=O)c1sc(=NC(=O)c2ccc(C)c(C)c2)n(C)c1C	none
Cc1ccc(/C=N/NC(=O)c2ccco2)cc1	none (no result: APP 5'UTR act, NF-kB neuron act, STAT3 act, STAT1 inh, STAT1 activator)
Cc1cccc(OCC(=O)N2CCC(c3ccccc3)C2)c1 (stereo not given)	none (no result: Pf gametocyte)
O=C(/C=C/c1ccccc1Cl)Nc1ccc(Cl)cn1	none (no result: Pf gametocyte, NF-kB neuron act)
CN(C)c1ccc(NC(=S)c2ccccn2)cc1	STAT1 inh 68.3
Cc1ccc2nc(SCC(=O)Nc3cc(C(F)(F)F)ccc3N3CCOCC3)[nH]c2c1	NF-kB neuron act 3.57 (no result: Pf gametocyte)
Cc1ccccc1N=C1NC(=O)CS1	none (no result: Pf gametocyte)
CCOC(=O)C1=C(C)NC(=O)NC1C(C)C (stereo not given)	none (no result: APP 5'UTR act, NF-kB neuron act, STAT3 act, STAT1 inh, STAT1 activator)
Cc1ccccc1-c1nnc(SCc2ccccc2F)o1	APP 5'UTR act 141.8, NF-kB neuron act 6.44, STAT1 activator 148.3
O=C(NCc1cccs1)c1cc(-c2ccccc2)on1	none (no result: Pf gametocyte)
Cn1c(NCc2c[nH]c3ccccc23)nc2ccccc21	NF-kB neuron act 3.3, STAT3 act 140.6, STAT1 activator 139.2
C/C(=N\NC(=O)c1cc(C)[nH]n1)c1cccs1	none
Cc1cc(NC(=O)CSc2nnc(C)n2-c2ccccc2C)no1	none
CC1=C(N2CCOCC2)CCC1=O	none (no result: APP 5'UTR act, NF-kB neuron act, STAT3 act, STAT1 inh, STAT1 activator)
Cc1cc(C(=O)Nc2ccc3c(c2)OCCO3)co1	APP 5'UTR act 138.1, NF-kB neuron act 4.7 (no result: Pf gametocyte)
O=C(c1cc(S(=O)(=O)N2CCC3(CC2)OCCO3)ccc1F)N1CCCCC1	none
COc1cccc(-n2c(SCC(=O)N3CCCC3)nc3c([nH]c4ccccc43)c2=O)c1	STAT3 act 142 (no result: Pf gametocyte, NF-kB neuron act)
Brc1ccc(OCc2cn3ccccc3n2)cc1	APP 5'UTR act 140, NF-kB neuron act 4.6, STAT1 activator 147
C[n+]1cccc(/C=N/NC(=O)CC23CC4CC(CC(C4)C2)C3)c1	none (no result: APP 5'UTR act, NF-kB neuron act, STAT3 act, STAT1 inh, STAT1 activator)
Cc1ccc(NC(=O)c2csc(-c3ccccc3)c2C)cc1	APP 5'UTR act 216, STAT1 inh 63
Cc1cc(/C=N\NC(=O)c2cccs2)c(C)n1-c1ccc2ncccc2c1	STAT1 activator 130 (no result: Pf gametocyte)
CN(C(=O)c1ccccc1)c1nc2ccccc2s1	APP 5'UTR act 215.2, NF-kB neuron act 4.07, STAT1 activator 138.8 (no result: Pf gametocyte)
CCOc1cccc2cc(-c3cn4cc(C)ccc4n3)c(=O)oc12	NF-kB neuron act 3.46, STAT1 activator 141.4 (no result: Pf gametocyte)
N/C(=N\OC(=O)c1ccc(Cl)cc1Cl)c1ccncc1	none (no result: APP 5'UTR act, NF-kB neuron act, STAT3 act, STAT1 inh, STAT1 activator)
CCOC(=O)CSc1nc2cc(OCC)ccc2cc1C#N	APP 5'UTR act 168
COc1ccc(C(=O)Nc2ccccc2C(=O)O)cc1Cl	none
CCC(C)(C)c1ccc(OCCCC[n+]2cccc(C)c2)c(C(C)(C)CC)c1	none
CCN(c1ccccc1)S(=O)(=O)c1ccc(Cl)c(NC(=O)CN2C(=O)NC3(CCCC3)C2=O)c1	none (no result: APP 5'UTR act, NF-kB neuron act, STAT3 act, STAT1 inh, STAT1 activator)
O=c1[nH]c(N/N=C/c2cc3c(cc2[N+](=O)[O-])OCO3)nc2ccccc12	none (no result: APP 5'UTR act, NF-kB neuron act, STAT3 act, STAT1 inh, STAT1 activator)
COc1ccccc1C1N(c2ccc(Cl)cc2)C(=O)C2CCCN21 (stereo not given)	STAT3 act 134.3
Cc1cc(C(=O)COC(=O)c2ccc[nH]c2=O)c(C)n1-c1ccccc1F	none (no result: APP 5'UTR act, NF-kB neuron act, STAT3 act, STAT1 inh, STAT1 activator)
COc1ccc(/C=C/C(=O)c2cc3c(cc2N)OCO3)cc1	APP 5'UTR act 145.2, NF-kB neuron act 3.77
CCOCCn1c(CN2CCc3ccccc3C2)nc2c1c(=O)n(C)c(=O)n2C	none (no result: APP 5'UTR act, NF-kB neuron act, STAT3 act, STAT1 inh, STAT1 activator)
Nc1nc(-c2ccc3c(c2)CCO3)cs1	none
COc1cc2c(C)nc3c(cnn3-c3ccccc3)c2cc1OC	STAT1 activator 144.1 (no result: Pf gametocyte, NF-kB neuron act)
COc1cccc(C(c2c(C)[nH]n(-c3ccccc3)c2=O)c2c(C)[nH]n(-c3ccccc3)c2=O)c1O	none (no result: APP 5'UTR act, NF-kB neuron act, STAT3 act, STAT1 inh, STAT1 activator)
O=C(Nc1nc2ccc(F)cc2s1)c1ccccn1	STAT1 inh 70
COc1ccc(S(=O)(=O)N2CCC(Cc3ccccc3)CC2)cc1NC(C)=O	none (no result: APP 5'UTR act, NF-kB neuron act, STAT3 act, STAT1 inh, STAT1 activator)
CCOCCCn1c(SCC(=O)Nc2ccc(NC(C)=O)cc2)nc2ccccc2c1=O	none (no result: APP 5'UTR act, NF-kB neuron act, STAT3 act, STAT1 inh, STAT1 activator)

Screens deposited in PubChem by several laboratories.
